Results from publication PMC4340355 (ACS Chemical Biology, 2014).
Where two headings read alike, the source gives them in different places. Peptide text beside a SMILES is read from it. * marks the point of attachment. Cbz = O=C(OCc1ccccc1)*

Key:
Type in all cases: biochemical
[1] = test system: rabbit proteasome fraction II; assay: Rate of proteolysis
Outline: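 Fluorescence followed 2 h at RT. Rate came from a linear fit to the first 10% substrate consumption. FU were converted to μmol via overnight-spiked fold change and a standard line. No-enzyme controls were run. Values are mean ± SD of triplicates.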

proteasome = test system: proteasome
[2] = target: T1, chymotrypsin-like (ChL) activity of rabbit proteasome fraction II (Oryctolagus cuniculus, UniProt G1T4Q9); assay: Inhibition of proteasome-catalyzed hydrolysis of ChL sensor ChL1–488
T1 sequence (G1T4Q9 1-263): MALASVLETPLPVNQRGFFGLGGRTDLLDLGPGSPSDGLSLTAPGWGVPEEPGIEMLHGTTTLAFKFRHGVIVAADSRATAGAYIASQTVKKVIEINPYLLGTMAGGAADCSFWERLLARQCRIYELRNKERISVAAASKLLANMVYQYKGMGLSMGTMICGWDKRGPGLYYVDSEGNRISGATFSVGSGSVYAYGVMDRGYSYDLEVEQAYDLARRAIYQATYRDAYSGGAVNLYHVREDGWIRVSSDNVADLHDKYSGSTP

[3] = target: T2, caspase-like (CaL) activity of rabbit proteasome fraction II (Oryctolagus cuniculus, UniProt A0A5F9DQW2); assay: Inhibition of proteasome-catalyzed hydrolysis of CaL sensor CaL1–633
T2 sequence (A0A5F9DQW2 1-212): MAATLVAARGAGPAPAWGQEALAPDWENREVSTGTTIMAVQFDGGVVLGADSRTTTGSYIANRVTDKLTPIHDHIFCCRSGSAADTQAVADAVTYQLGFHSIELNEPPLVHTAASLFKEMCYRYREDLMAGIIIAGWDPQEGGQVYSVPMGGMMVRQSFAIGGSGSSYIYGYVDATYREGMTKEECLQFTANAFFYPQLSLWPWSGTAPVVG

[4] = target: yeast proteasome CaL mutant (Saccharomyces cerevisiae, UniProt P25043+P30656+P38624); assay: Rate of sensor cleavage by yeast deficient lysate, CaL mutant

IC50 [2] | IC50 [3] | proteolysis by the proteasome containing the mutation in the CaL subunit [4] | Compound | specific activity ([1]; 2.5 μM sensor) | specific activity ([1]; 5 μM sensor) | effect on CaL activity (proteasome; in the presence of TL1–550) | enhancement of the rate of TL1–550 hydrolysis (proteasome; when ChL1–488 is present) | reduction of the rate of proteolysis of ChL1–488 (proteasome; in the presence of CaL1–633) | reduction of the rate of proteolysis of ChL1–488 (proteasome; in the presence of TL1–550) | effect on TL activity (proteasome; in the presence of CaL1–633)
– | – | – | TAMRA–LRRK(AB40) [TL1–550] | 0.05 ± 0.003 nmol min^–1 mg^–1 enzyme | 0.06 ± 0.001 nmol min^–1 mg^–1 enzyme | impaired | up to 5 fold | – | – | –
0.62 ± 0.06 µM | 180 ± 150 µM | – | CC(C)C[C@@H](C=O)NC(=O)[C@H](CC(C)C)NC(=O)[C@H](CC(C)C)NC(=O)OCc1ccccc1 [MG132] (Cbz-Leu-Leu-Leu-aldehyde) | – | – | – | – | – | – | –
– | – | – | FAM–HHSLK(AB40) [ChL1–488] | 0.22 ± 0.02 nmol min^–1 mg^–1 enzyme | 0.31 ± 0.03 nmol min^–1 mg^–1 enzyme | – | – | up to 90% | up to 50% | –
– | – | not proteolyzed | DyLight633–nLPnLDK(AB40) [CaL1–633] | 0.03 ± 0.001 nmol min^–1 mg^–1 enzyme | 0.02 ± 0.002 nmol min^–1 mg^–1 enzyme | – | – | – | – | reduced
